# Assays:
# [1] = molecular target: T1, Protein kinase C theta type (Homo sapiens, UniProt Q04759); assay: Inhibition of PKCtheta by FP assay
# Summary of the method: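 Recombinant PKC-θ, […], in 20 mM Hepes pH 7.6 with 0.1 mM CaCl2, 10 mM MgCl2, 0.01% Chaps, TCEP, Na orthovanadate and protease inhibitor cocktail. Enzyme pre-incubated with compound dilutions for 10 min at rt. Phosphopeptide read by competition FP using fluorescein-labelled phosphopeptide tracer and anti-phosphoserine antibody in quench buffer.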
# T-cell = assay: Inhibition of IL2 production in […]-stimulated human CD4+ T cells; format: functional, cell-based; conditions: in the assay text read “anti-CD3/anti-CD28” for “anti-CD3/anti-CD8”
# Summary of the method: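 Human CD4+ T cells isolated from whole blood by positive selection. Cells activated through TCR and CD28 with anti-CD3 and anti-CD28 mAbs. 50,000 cells/well exposed to compound dilutions at 0.125% DMSO final, or DMSO alone, overnight at 37 °C. Supernatant IL-2 measured by ELISA after 1:10 dilution.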
# Cytochrome P450 2C9 = Cytochrome P450 2C9 (Homo sapiens, UniProt P11712); assay: Inhibition of CYP2C9; format: ADME
# Cytochrome P450 2D6 = Cytochrome P450 2D6 (Homo sapiens, UniProt P10635); assay: Inhibition of CYP2D6; format: ADME
# Cytochrome P450 3A4 [2] = molecular target: T2, Cytochrome P450 3A4 (Homo sapiens, UniProt P08684); assay: Inhibition of CYP3A4 in presence of BFC substrate; format: ADME
# [3] = Stability in human liver microsomes; format: ADME, Microsome
# [4] = Permeability across Caco-2 cells from apical to basolateral side; format: ADME, cell-based; conditions: human, read-out: permeability
# [5] = Permeability across Caco-2 cells from basolateral to apical side; format: ADME, cell-based; conditions: human, read-out: permeability
# Cytochrome P450 3A4 [6] = molecular target: T2, Cytochrome P450 3A4; assay: Inhibition of CYP3A4 in presence of BQ substrate; format: ADME
# [7] = molecular target: T1, Protein kinase C theta type; assay: Inhibition of PKCtheta in presence of 50 uM ATP
# [8] = molecular target: T1, Protein kinase C theta type; assay: Inhibition of PKCtheta in presence of 100 uM ATP
# Chain of Cytochrome P450 2D6 (P10635 whole entry): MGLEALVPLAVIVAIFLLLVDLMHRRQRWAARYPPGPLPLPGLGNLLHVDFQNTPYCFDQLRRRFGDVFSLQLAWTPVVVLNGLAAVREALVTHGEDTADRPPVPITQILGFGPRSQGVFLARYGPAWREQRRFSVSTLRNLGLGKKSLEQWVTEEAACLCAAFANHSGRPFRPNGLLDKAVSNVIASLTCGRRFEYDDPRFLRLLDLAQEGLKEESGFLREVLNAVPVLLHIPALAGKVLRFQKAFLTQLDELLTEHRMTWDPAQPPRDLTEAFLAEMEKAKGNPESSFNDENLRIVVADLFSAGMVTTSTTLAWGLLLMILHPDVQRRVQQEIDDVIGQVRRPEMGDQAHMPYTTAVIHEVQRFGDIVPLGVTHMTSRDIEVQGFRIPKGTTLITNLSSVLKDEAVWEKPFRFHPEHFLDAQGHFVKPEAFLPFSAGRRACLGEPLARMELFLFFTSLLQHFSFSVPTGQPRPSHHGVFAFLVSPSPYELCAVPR
# T2 sequence (P08684 whole entry): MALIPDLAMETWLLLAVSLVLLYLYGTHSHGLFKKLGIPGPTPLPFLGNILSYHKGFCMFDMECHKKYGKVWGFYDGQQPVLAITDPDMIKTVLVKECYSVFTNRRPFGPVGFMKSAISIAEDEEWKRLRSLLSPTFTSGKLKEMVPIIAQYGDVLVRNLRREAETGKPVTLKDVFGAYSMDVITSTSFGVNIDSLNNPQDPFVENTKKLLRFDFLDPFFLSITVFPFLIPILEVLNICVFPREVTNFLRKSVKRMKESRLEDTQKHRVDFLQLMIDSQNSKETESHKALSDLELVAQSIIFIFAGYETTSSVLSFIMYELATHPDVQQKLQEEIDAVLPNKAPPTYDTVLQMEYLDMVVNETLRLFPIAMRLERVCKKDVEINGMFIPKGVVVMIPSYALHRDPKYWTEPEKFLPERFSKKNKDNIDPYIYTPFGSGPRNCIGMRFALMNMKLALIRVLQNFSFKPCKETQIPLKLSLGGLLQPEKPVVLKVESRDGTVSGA
# Chain of Cytochrome P450 2C9 (P11712 whole entry): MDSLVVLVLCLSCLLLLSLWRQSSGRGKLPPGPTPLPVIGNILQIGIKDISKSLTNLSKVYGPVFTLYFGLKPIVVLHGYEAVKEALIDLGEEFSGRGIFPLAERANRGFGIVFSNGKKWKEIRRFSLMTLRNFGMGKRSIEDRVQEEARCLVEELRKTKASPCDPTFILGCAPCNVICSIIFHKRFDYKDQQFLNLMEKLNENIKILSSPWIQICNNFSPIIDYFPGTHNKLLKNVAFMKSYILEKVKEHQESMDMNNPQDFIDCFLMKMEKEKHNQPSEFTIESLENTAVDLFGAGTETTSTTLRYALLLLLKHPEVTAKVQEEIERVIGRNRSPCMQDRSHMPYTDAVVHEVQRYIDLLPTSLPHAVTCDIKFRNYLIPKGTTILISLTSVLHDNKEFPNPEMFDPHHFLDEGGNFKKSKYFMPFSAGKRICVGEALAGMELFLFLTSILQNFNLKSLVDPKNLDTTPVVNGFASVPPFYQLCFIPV
# T1 sequence (Q04759 whole entry): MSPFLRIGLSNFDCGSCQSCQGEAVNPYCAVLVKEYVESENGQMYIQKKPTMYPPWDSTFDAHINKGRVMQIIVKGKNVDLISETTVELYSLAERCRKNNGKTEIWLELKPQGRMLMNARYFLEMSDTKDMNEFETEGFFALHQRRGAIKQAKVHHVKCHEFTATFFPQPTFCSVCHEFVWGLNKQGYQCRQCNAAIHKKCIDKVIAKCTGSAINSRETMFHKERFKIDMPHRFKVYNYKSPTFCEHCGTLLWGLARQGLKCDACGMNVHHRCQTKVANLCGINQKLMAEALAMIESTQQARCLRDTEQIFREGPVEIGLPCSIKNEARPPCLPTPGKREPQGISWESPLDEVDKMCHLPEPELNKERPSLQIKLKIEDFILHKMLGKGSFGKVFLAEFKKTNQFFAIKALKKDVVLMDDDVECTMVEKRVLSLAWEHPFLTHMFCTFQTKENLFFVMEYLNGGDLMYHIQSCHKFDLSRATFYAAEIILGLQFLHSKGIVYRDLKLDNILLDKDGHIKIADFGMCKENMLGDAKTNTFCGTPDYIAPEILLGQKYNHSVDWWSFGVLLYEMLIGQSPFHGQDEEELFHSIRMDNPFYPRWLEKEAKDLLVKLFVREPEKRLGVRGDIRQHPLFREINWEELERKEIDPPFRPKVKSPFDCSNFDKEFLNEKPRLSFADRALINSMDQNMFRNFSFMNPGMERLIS
SMILES,IC50 [1],also measured
NCC1CCC(CNc2nc(NCc3cccc(F)c3)ncc2[N+](=O)[O-])CC1 (stereo unspecified),83 nM,
NCC1CCC(CNc2nc(NCc3cccc(F)c3F)ncc2[N+](=O)[O-])CC1 (stereo unspecified),22 nM,
Cc1cccc(CNc2ncc([N+](=O)[O-])c(NCC3CCC(CN)CC3)n2)c1C (stereo unspecified),13 nM,
Cc1ccc(C)c(CNc2ncc([N+](=O)[O-])c(NCC3CCC(CN)CC3)n2)c1 (stereo unspecified),910 nM,
NCC1CCC(CNc2nc(NCc3ccc(F)cc3)ncc2[N+](=O)[O-])CC1 (stereo unspecified),210 nM,
COc1ccc(CNc2ncc([N+](=O)[O-])c(NCC3CCC(CN)CC3)n2)cc1 (stereo unspecified),12000 nM,
NCC1CCC(CNc2nc(NCc3ccccc3C(F)F)ncc2[N+](=O)[O-])CC1 (stereo unspecified),15 nM,
NCC1CCC(CNc2nc(NCc3ccc(F)cc3F)ncc2[N+](=O)[O-])CC1 (stereo unspecified),100 nM,
NCC1CCC(CNc2nc(NC(=O)c3ccccc3Br)ncc2[N+](=O)[O-])CC1 (stereo unspecified),2200 nM,
NC[C@H]1CC[C@@H](CNc2nc(NCc3ccccc3Cl)ncc2[N+](=O)[O-])CC1,18 nM,
CN(C)CC1CCC(CNc2nc(NCc3ccccc3Cl)ncc2[N+](=O)[O-])CC1 (stereo unspecified),54 nM,IC50 (T-cell): 190 nM; IC50 (Cytochrome P450 2C9): 8400 nM; IC50 (Cytochrome P450 2D6): 1700 nM; IC50 (Cytochrome P450 3A4 [2]): 1700 nM; half-life [3]: 40 min; Papp A→B [4]: 10.6 ×10⁻⁶ cm/s; Papp B→A [5]: 10.2 ×10⁻⁶ cm/s; IC50 (Cytochrome P450 3A4 [6]): 13000 nM
O=[N+]([O-])c1cnc(NCc2ccccc2Cl)nc1NCC1CCNCC1,90 nM,IC50 (T-cell): 720 nM; IC50 (Cytochrome P450 2C9): 17600 nM; IC50 (Cytochrome P450 2D6): > 30000 nM; IC50 (Cytochrome P450 3A4 [2]): 28000 nM; half-life [3]: 66 min; Papp A→B [4]: 8.1 ×10⁻⁶ cm/s; Papp B→A [5]: 10.6 ×10⁻⁶ cm/s; IC50 (Cytochrome P450 3A4 [6]): > 30000 nM
NCC1CCC(CNc2nc(NCc3ccccc3SC(F)(F)F)ncc2[N+](=O)[O-])CC1 (stereo unspecified),6 nM,
NCC1CCC(CNc2nc(NCc3ccccc3Br)ncc2[N+](=O)[O-])CC1 (stereo unspecified),5 nM,
NCC1CCC(CNc2nc(NCc3ccccc3-c3ccccc3)ncc2[N+](=O)[O-])CC1 (stereo unspecified),39 nM,
NCC1CCC(CNc2nc(NCc3c(F)cccc3F)ncc2[N+](=O)[O-])CC1 (stereo unspecified),42 nM,
NCC1CCC(CNc2nc(NCc3cccc(Cl)c3Cl)ncc2[N+](=O)[O-])CC1 (stereo unspecified),8 nM,
NCC1CCC(CNc2nc(NCc3ccc(Cl)cc3Cl)ncc2[N+](=O)[O-])CC1 (stereo unspecified),27 nM,
CC(C)(Nc1ncc([N+](=O)[O-])c(NCC2CCC(CN)CC2)n1)c1ccccc1 (stereo unspecified),2500 nM,
C[C@H](Nc1ncc([N+](=O)[O-])c(NCC2CCC(CN)CC2)n1)c1ccccc1 (stereo partly specified),3700 nM,
NCC1CCCC(CNc2nc(NCc3ccccc3Cl)ncc2[N+](=O)[O-])C1 (stereo unspecified),3 nM,

SMILES,IC50 [1],also measured
NCCCCCNc1nc(NCc2ccccc2Cl)ncc1[N+](=O)[O-],450 nM,
NCCCCCCCNc1nc(NCc2ccccc2Cl)ncc1[N+](=O)[O-],110 nM,
NCC1CCC(CNc2nc(NCc3cc(Cl)ccc3Cl)ncc2[N+](=O)[O-])CC1 (stereo unspecified),7 nM,
Cc1c(Cl)cccc1CNc1ncc([N+](=O)[O-])c(NCC2CCC(CN)CC2)n1 (stereo unspecified),46 nM,
NCC1CCC(CNc2nc(N[C@H]3CCc4ccccc43)ncc2[N+](=O)[O-])CC1 (stereo partly specified),4400 nM,
NCC1CCC(CNc2nc(N[C@@H]3CCc4ccccc43)ncc2[N+](=O)[O-])CC1 (stereo partly specified),460 nM,
NCC1CCC(CNc2nc(NCc3ccccc3Cl)ncc2[N+](=O)[O-])CC1 (stereo unspecified),46 nM,IC50 [7]: 290 nM; IC50 [8]: 630 nM; IC50 (T-cell): 84 nM; IC50 (Cytochrome P450 2C9): 1000 nM; IC50 (Cytochrome P450 2D6): 4300 nM; IC50 (Cytochrome P450 3A4 [2]): 700 nM; half-life [3]: 48 min; Papp A→B [4]: 4 ×10⁻⁶ cm/s; Papp B→A [5]: 6.9 ×10⁻⁶ cm/s; IC50 (Cytochrome P450 3A4 [6]): 1400 nM
NCC1CCC(CNc2nc(NCc3ccc(Cl)cc3)ncc2[N+](=O)[O-])CC1 (stereo unspecified),170 nM,
Cc1ccccc1CCNc1ncc([N+](=O)[O-])c(NCC2CCC(CN)CC2)n1 (stereo unspecified),180 nM,
NCC1CCC(CNc2nc(NCCc3ccccc3F)ncc2[N+](=O)[O-])CC1 (stereo unspecified),130 nM,
NCC1CCC(CNc2nc(Nc3cc(Cl)cc(Cl)c3)ncc2C(F)(F)F)CC1 (stereo unspecified),4200 nM,
NCC1CCC(CNc2nc(Nc3cccc(Cl)c3)ncc2C(F)(F)F)CC1 (stereo unspecified),640 nM,
NCC1CCC(CNc2nc(NCCc3ccc(F)cc3)ncc2[N+](=O)[O-])CC1 (stereo unspecified),77 nM,
NCC1CCC(CNc2nc(NCc3ccccc3)ncc2[N+](=O)[O-])CC1 (stereo unspecified),500 nM,
NCC1CCC(CNc2nc(NC3Cc4ccccc4C3)ncc2[N+](=O)[O-])CC1 (stereo unspecified),31 nM,
NCC1CCC(CNc2nc(NCCc3ccccc3)ncc2[N+](=O)[O-])CC1 (stereo unspecified),94 nM,
NCC1CCC(CNc2nc(NCc3ccccc3C(F)(F)F)ncc2[N+](=O)[O-])CC1 (stereo unspecified),12 nM,
NCC1CCC(CNc2nc(NCc3ccccc3OC(F)(F)F)ncc2[N+](=O)[O-])CC1 (stereo unspecified),18 nM,
NCC1CCC(CNc2nc(NCCCCc3ccccc3)ncc2[N+](=O)[O-])CC1 (stereo unspecified),90 nM,
NCC1CCC(CNc2nc(NCCc3cccc(F)c3)ncc2[N+](=O)[O-])CC1 (stereo unspecified),54 nM,
NCc1ccc(CNc2nc(NCc3ccccc3Cl)ncc2[N+](=O)[O-])cc1,160 nM,

SMILES,IC50 [1],also measured
NCc1cccc(CNc2nc(NCc3ccccc3Cl)ncc2[N+](=O)[O-])c1,200 nM,
NCCCNc1nc(NCc2ccccc2Cl)ncc1[N+](=O)[O-],> 10000 nM,
C[C@@H](Nc1ncc([N+](=O)[O-])c(NCC2CCC(CN)CC2)n1)c1ccccc1 (stereo partly specified),5700 nM,
CSc1ccccc1CNc1ncc([N+](=O)[O-])c(NCC2CCC(CN)CC2)n1 (stereo unspecified),5 nM,IC50 (T-cell): 140 nM; IC50 (Cytochrome P450 2C9): 1400 nM; IC50 (Cytochrome P450 2D6): 4700 nM; IC50 (Cytochrome P450 3A4 [2]): 6900 nM; half-life [3]: 65 min; Papp A→B [4]: 1.6 ×10⁻⁶ cm/s; Papp B→A [5]: 1.9 ×10⁻⁶ cm/s; IC50 (Cytochrome P450 3A4 [6]): > 30000 nM
NCC1CCC(CNc2nc(Nc3cc(Cl)cc(Cl)c3)ncc2[N+](=O)[O-])CC1 (stereo unspecified),680 nM,
NCC1CCC(CNc2nc(NCc3cc(Cl)cc(Cl)c3)ncc2[N+](=O)[O-])CC1 (stereo unspecified),400 nM,
COc1cc(CNc2ncc([N+](=O)[O-])c(NCC3CCC(CN)CC3)n2)cc(OC)c1 (stereo unspecified),1500 nM,
COc1cccc(CNc2ncc([N+](=O)[O-])c(NCC3CCC(CN)CC3)n2)c1 (stereo unspecified),210 nM,
NCC1CCC(CNc2nc(NCc3ccccc3F)ncc2[N+](=O)[O-])CC1 (stereo unspecified),48 nM,
COc1ccccc1CNc1ncc([N+](=O)[O-])c(NCC2CCC(CN)CC2)n1 (stereo unspecified),17 nM,
NC[C@H]1CC[C@H](CNc2nc(NCc3ccccc3Cl)ncc2[N+](=O)[O-])CC1,29 nM,
NCC1CCC(CNc2nc(NCc3cc(F)ccc3F)ncc2[N+](=O)[O-])CC1 (stereo unspecified),35 nM,
NCC1CCC(CNc2nc(Nc3cccc(Cl)c3)ncc2[N+](=O)[O-])CC1 (stereo unspecified),60 nM,
NCC1CCC(CNc2nc(NCc3ccccc3[N+](=O)[O-])ncc2[N+](=O)[O-])CC1 (stereo unspecified),11 nM,
NCC1CCC(CNc2nc(NCCCc3ccccc3)ncc2[N+](=O)[O-])CC1 (stereo unspecified),270 nM,
O=[N+]([O-])c1cnc(NCc2ccccc2Cl)nc1NCC1CCCCC1,> 10000 nM,
CC(=O)NCC1CCC(CNc2nc(NCc3ccccc3Cl)ncc2[N+](=O)[O-])CC1 (stereo unspecified),> 10000 nM,
Cc1ccccc1CNc1ncc([N+](=O)[O-])c(NCC2CCC(CN)CC2)n1 (stereo unspecified),34 nM,
NCC1CCC(CNc2nc(NCc3cccc(Cl)c3)ncc2[N+](=O)[O-])CC1 (stereo unspecified),85 nM,
Cc1cccc(CNc2ncc([N+](=O)[O-])c(NCC3CCC(CN)CC3)n2)c1 (stereo unspecified),39 nM,

# Reference: ChEMBL document CHEMBL1138386, “Discovery of potent and selective PKC-theta inhibitors” (Bioorg Med Chem Lett, 2007)
